{"source": "ChEMBL document CHEMBL3272233", "about": "“Optical isomers of 2-(2-ethoxyphenoxymethyl)tetrahydro-1,4-oxazine (viloxazine) and related compounds” (1976)", "key": {"[1]": {"test_system": "Mus musculus", "experiment": "Sedative activity in po dosed mouse assessed as reduction in locomotor activity during 60 mins period immediately prior to and after dosing", "assay_type": "functional", "conditions": "1 h, read-out: MED", "outline": "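Given orally, with doses in mg/kg. The racemate and individual isomers were run by the earlier reported procedure. The value is the minimum effective dose that reduced locomotor activity.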"}, "[2]": {"test_system": "Mus musculus", "experiment": "Antidepressant activity in po dosed mouse assessed as antagonism of reserpine-induced hypothermia dosed 17 hrs after reserpine challenge", "assay_type": "functional", "outline": "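Oral dosing, with doses in mg/kg. The racemate and separated optical isomers were tested by the previously published method. Potency is expressed as the ED10 for antagonism of reserpine-induced hypothermia.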"}}}
{"smiles": "COc1cccc(OC[C@@H]2CNCCO2)c1", "values": [{"measurement": "minimal effective dose", "setting": "[1]", "result": 1, "unit": "mg/kg"}, {"measurement": "ED10", "setting": "[2]", "result": "> 100", "unit": "mg/kg"}]}
{"smiles": "COc1cccc(OC[C@H]2CNCCO2)c1", "values": [{"measurement": "minimal effective dose", "setting": "[1]", "result": 30, "unit": "mg/kg"}, {"measurement": "ED10", "setting": "[2]", "result": "> 100", "unit": "mg/kg"}]}
{"smiles": "COc1cccc(OCC2CNCCO2)c1", "note": "(racemic)", "values": [{"measurement": "minimal effective dose", "setting": "[1]", "result": 3, "unit": "mg/kg"}, {"measurement": "ED10", "setting": "[2]", "result": "> 100", "unit": "mg/kg"}]}
{"smiles": "CCOc1ccccc1OCC1CNCCO1", "note": "(racemic) [VILOXAZINE]", "values": [{"measurement": "minimal effective dose", "setting": "[1]", "result": 3, "unit": "mg/kg"}, {"measurement": "ED10", "setting": "[2]", "result": 0.3, "unit": "mg/kg"}]}
{"smiles": "CCOc1ccccc1OC[C@H]1CNCCO1", "note": "[(R)-VILOXAZINE]", "values": [{"measurement": "minimal effective dose", "setting": "[1]", "result": 30, "unit": "mg/kg"}, {"measurement": "ED10", "setting": "[2]", "result": 1, "unit": "mg/kg"}]}
{"smiles": "CCOc1ccccc1OC[C@@H]1CNCCO1", "note": "[(S)-VILOXAZINE]", "values": [{"measurement": "minimal effective dose", "setting": "[1]", "result": 1, "unit": "mg/kg"}, {"measurement": "ED10", "setting": "[2]", "result": 0.1, "unit": "mg/kg"}]}
